Calls of active or inactive are those of the source. No cut-off for these calls is given here.
Assays:
[1] = biological target: Glutamate [NMDA] receptor; test: Inhibition of [3H]1 binding to dextromethorpin binding site of guinea pig microsomal pellet P3 N-methyl-D-aspartate glutamate receptor; parameters: species or system Cavia porcellus
How it was run: (§1)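 Guinea pig brain microsomal P3 fraction (100000g, 60 min pellet) was used in Tris-HCl pH 7.4. [3H]dextromethorphan at 5 nM final was incubated with ~0.5 mg tissue for 20 min at 23 °C, with displacer at 10^-9–10^-5 M. Nonspecific binding was defined with 100 µM unlabelled ligand. Samples were filtered on GF/B in cold Tris/choline chloride/Triton buffer and counted.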

[2] = test system: Rattus norvegicus; test: Anticonvulsant activity in rat supramaximal electroshock (MES) test within a dose range of 15-60 mg/kg administered subcutaneously; format: functional; conditions: sc
How it was run: (§2)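 The compound was given sc in freshly diluted normal saline at 1-2 mL/kg across the stated dose range, with vehicle-injected controls. MES protection was scored 30 min post-dose, with n = 10 rats. ED50 was derived from the dose-response and reported with 95% confidence limits, in mg/kg and µmol/kg.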

[3] = test system: Rattus norvegicus; test: Anticonvulsant activity in rat supramaximal electroshock (MES) test expressed as % rats protected at a dose of 15-60 mg/kg.; format: functional
How it was run: (§3)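 Rats were given the compound sc in freshly diluted normal saline (DMSO or HCl-assisted dissolution for some compounds) at 1-2 mL/kg. Vehicle-injected controls were run. Rats were tested at 30 min after injection. The read-out is the % of rats protected from convulsion in the MES test at the stated doses, with n = 10 rats.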

[4] = test system: Glutamate NMDA receptor; test: Binding affinity against glycine binding site of N-methyl-D-aspartate glutamate receptor from rat synaptic plasma membrane(SPM) using [3H]glycine; NA = No effect
[5] = test system: Rattus norvegicus; test: Anticonvulsant activity in rat supramaximal electroshock (MES) test within a dose range of 15-60 mg/kg.; format: functional; how it was run: as §2
[6] = biological target: Glutamate [NMDA] receptor; test: (§4) Binding affinity against dextromethorpin binding site associated with N-methyl-D-aspartate glutamate receptor from guinea pig mitochondrial pellet P2 determined using [3H]1 as radioligand.; format: protein-complex assay, Cavia porcellus
How it was run: (§5)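 Guinea pig brain crude mitochondrial P2 fraction (11500g pellet, De Robertis-based) was used in Tris-HCl pH 7.4. [3H]dextromethorphan at 5 nM final was incubated with ~0.3 mg tissue for 20 min at 23 °C, with displacer at 10^-9–10^-5 M. Nonspecific binding was defined with 100 µM unlabelled ligand. Samples were filtered on GF/B and counted by scintillation.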

[7] = biological target: T1, Glutamate [NMDA] receptor (Homo sapiens) (UniProt Q05586+Q12879+Q13224+O15399+O60391+Q14957+Q8TCU5); conditions: Cavia porcellus; Plasma; 10e-5 M
[8] = biological target: T1, Glutamate [NMDA] receptor (Homo sapiens); conditions: Cavia porcellus; 10e-5 M
[9] = biological target: T2, Glutamate NMDA receptor (Rattus norvegicus) (UniProt P35439+Q00959+Q00960+Q00961+Q62645+Q8VHN2+Q9R1M7); conditions: 10e-5 M
[10] = biological target: T2, Glutamate NMDA receptor (Rattus norvegicus); test: Binding affinity against PCP binding site associated with N-methyl-D-aspartate glutamate receptor from rat synaptic plasma membrane(SPM) determined using [3H]TCP as radioligand; conditions: concentration not given here
How it was run: (§6)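 Crude rat brain synaptic plasma membranes (cerebellum removed, extensively washed) were used in 5 mM Tris-HCl pH 7.4. [3H]TCP at 5 nM final was incubated with ~0.2 mg membranes for 60 min at 23 °C. Nonspecific binding was defined with cold phencyclidine. Samples were filtered on GF/B pre-soaked in 0.5% PEI, washed with 5 mM Tris pH 7.7 and counted.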

[11] = test system: Rattus norvegicus; test: Anticonvulsant activity in rat supramaximal electroshock (MES) test expressed as % rats protected at a dose of 10 and 25 mg/kg.; format: functional; how it was run: as §3
[12] = biological target: Glutamate NMDA receptor; test: Binding affinity against dextromethorpin binding site of N-methyl-D-aspartate glutamate receptor from rat brain using [3H]1
How it was run: (§7)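 Rat brain membranes were the 100000g pellet of the 1000g supernatant, in 50 mM Tris-HCl pH 7.4. [3H]dextromethorphan (5 nM final) was incubated with ~0.3 mg membranes for 20 min at 23 °C, with displacer at 10^-9–10^-5 M. Nonspecific binding was defined with 100 µM unlabelled ligand. Samples were filtered on GF/B in cold Tris/choline chloride/Triton wash and counted by scintillation.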

[13] = biological target: T2, Glutamate NMDA receptor (Rattus norvegicus); test: Binding affinity against PCP binding site associated with N-methyl-D-aspartate glutamate receptor from rat synaptic plasma membrane(SPM) determined using [3H]TCP as radioligand.;NA = No effect; conditions: concentration not given here; how it was run: as §6
[14] = test system: Rattus norvegicus; test: Anticonvulsant activity in rat supramaximal electroshock (MES) test expressed as % rats protected at a dose of 1.25-10 mg/kg.; format: functional; how it was run: as §3
[15] = test system: Rattus norvegicus; test: Anticonvulsant activity in rat supramaximal electroshock (MES) test expressed as % rats protected at a dose of 25-50 mg/kg.; format: functional; how it was run: as §3
[16] = biological target: T2, Glutamate NMDA receptor (Rattus norvegicus); test: (§8) Binding affinity against PCP binding site associated with N-methyl-D-aspartate glutamate receptor from rat synaptic plasma membrane(SPM) determined using [3H]TCP as radioligand.; how it was run: as §6
[17] = biological target: Glutamate [NMDA] receptor; test: Binding affinity against dextromethorpin binding site associated with N-methyl-D-aspartate glutamate receptor from guinea pig microsomal pellet (P3) using [3H]1 as radioligand.; parameters: species or system Cavia porcellus; how it was run: as §1
[18] = biological target: Glutamate NMDA receptor; test: Binding affinity against dextromethorpin binding site associated with N-methyl-D-aspartate glutamate receptor from rat brain using [3H]1 as radioligand.; how it was run: as §7
[19] = test system: Glutamate NMDA receptor; test: Binding affinity against glycine binding site associated with N-methyl-D-aspartate glutamate receptor from rat synaptic plasma membrane using [3H]glycine as radioligand.
[20] = test system: Rattus norvegicus; test: Anticonvulsant activity in rat supramaximal electroshock (MES) test expressed as % rats protected at a dose of 50 mg/kg.; format: functional; how it was run: as §3
[21] = test system: Rattus norvegicus; test: Anticonvulsant activity in rat supramaximal electroshock (MES) test expressed as % rats protected at a dose of 5-40 mg/kg.; format: functional; how it was run: as §3
[22] = biological target: T2, Glutamate NMDA receptor (Rattus norvegicus); test: as §8; conditions: concentration not given here
How it was run: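 Rat brain (minus cerebellum) crude synaptic plasma membranes, washed repeatedly in 5 mM Tris-HCl pH 7.4; about 0.2 mg incubated with 5 nM [3H]TCP for 60 min at 23 °C, 0.5 mL final volume. Displacers tested at 10^-9–10^-5 M; cold PCP defines nonspecific binding. Bound ligand collected by filtration on PEI-soaked GF/B filters and counted by scintillation.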

[23] = test system: Rattus norvegicus; test: Anticonvulsant activity in rat supramaximal electroshock (MES) test expressed as % rats protected at a dose of 40 mg/kg.; format: functional; how it was run: as §3
[24] = test system: Rattus norvegicus; test: Anticonvulsant activity in rat supramaximal electroshock (MES) test expressed as % rats protected at a dose of 25-100 mg/kg.; format: functional; how it was run: as §3
[25] = biological target: Glutamate NMDA receptor; test: as §8; how it was run: as §6
[26] = test system: Rattus norvegicus; test: Anticonvulsant activity was determined in rat supramaximal electroshock (MES) test within a dose range of 15-60 mg/kg after (sc) administration; format: functional; how it was run: as §2
[27] = biological target: T2, Glutamate NMDA receptor (Rattus norvegicus); test: Binding affinity against dextromethorpin binding site associated with N-methyl-D-aspartate glutamate receptor from rat brain determined using [3H]1 as radioligand.; conditions: concentration not given here; how it was run: as §7
[28] = test system: Rattus norvegicus; test: Anticonvulsant activity in rat supramaximal electroshock (MES) test expressed as % rats protected at a dose of 12.5-50 mg/kg.; format: functional; how it was run: as §3
[29] = test system: Rattus norvegicus; test: Anticonvulsant activity in rat supramaximal electroshock (MES) test expressed as % rats protected at a dose of 2.5-50 mg/kg.; format: functional; how it was run: as §3
[30] = biological target: T1, Glutamate [NMDA] receptor (Homo sapiens); test: as §4; format: functional; conditions: Cavia porcellus; target entry is the homologue from another species; concentration not given here; how it was run: as §5
[31] = biological target: T2, Glutamate NMDA receptor (Rattus norvegicus); test: (§9) Binding affinity against glycine binding site associated with N-methyl-D-aspartate glutamate receptor from rat synaptic plasma membrane(SPM) determined using [3H]glycine as radioligand.;NA = No effect
[32] = biological target: T1, Glutamate [NMDA] receptor (Homo sapiens); test: Binding affinity against dextromethorpin binding site associated with N-methyl-D-aspartate glutamate receptor from guinea pig microsomal pellet P3 determined using [3H]1 as radioligand.; conditions: Cavia porcellus; target entry is the homologue from another species; concentration not given here; how it was run: as §1
[33] = biological target: Glutamate [NMDA] receptor; test: Binding affinity against dextromethorpin binding site associated with N-methyl-D-aspartate glutamate receptor from guinea pig mitochondriall pellet P2 determined using [3H]1 as radioligand.; format: protein-complex assay, Cavia porcellus; how it was run: as §5
[34] = test system: Glutamate NMDA receptor; test: as §9
[35] = test system: Rattus norvegicus; test: Anticonvulsant activity in rat supramaximal electroshock (MES) test expressed as % rats protected at a dose of 2.5-10 mg/kg.; format: functional; how it was run: as §3

Compound | IC50 [1] [µM] | IC50 [4] | ED50 [5] [µmol/kg] | IC50 [6] [µM] | IC50 [12] [µM] | other results
COc1ccc2c(c1)C13CCCCC1C(C2)N(C)CC3 (stereo not drawn) [RACEMETHORPHAN] | 0.49 | Not Active | 109 | 0.24 |  | ED50 [2]: 38 mg/kg; Protection [3]: 70%
C[C@]12N[C@H](Cc3ccccc31)c1ccccc12 |  |  |  |  |  | inhibition [7]: 20%; inhibition [8]: 19%; inhibition [9]: 42%
CCOc1ccc2c(c1)C13CCCCC1C(C2)N(C)CC3 (centres undefined) | 0.13 | Not Active | 17.4 | 0.09 | 0.42 | inhibition [10]: 75%; Protection [11]: 90%; ED50 [2]: 5.6 mg/kg
CC(C)Oc1ccc2c(c1)C13CCCCC1C(C2)N(C)CC3 (centres undefined) | 0.12 | Not Active | 9.4 | 0.15 | 0.88 | ED50 [2]: 3.9 mg/kg; inhibition [13]: 59%; Protection [14]: 90%
CN1CCC23CCCCC2C1Cc1ccc(N=C=S)cc13 (centres undefined) | 0.17 | Not Active |  | 0.44 | 1.5 | Protection [15]: 0%; inhibition ([16]; concentration not given here): 60%
CN1CCC23CCCCC2C1Cc1ccc(OCc2ccccc2)cc13 (centres undefined) |  |  |  | 0.27 |  | IC50 [17]: 0.15 µM; IC50 [18]: 3.1 µM; IC50 [19]: Not Active; Protection [20]: 30%; inhibition ([16]; concentration not given here): 39%
CCCCOc1ccc2c(c1)C13CCCCC1C(C2)N(C)CC3 (centres undefined) | 0.1 | Not Active |  | 0.16 | 1.5 | inhibition [10]: 58%; Protection [21]: 40%
CN(C)CCCN1c2ccccc2Sc2ccc(Cl)cc21 [CHLORPROMAZINE] | 0.6 | Not Active |  | 1.1 | 1.3 | inhibition [22]: 25%
CN(C)c1ccc2c(c1)C13CCCCC1C(C2)N(C)CC3 (centres undefined) | 1.1 | Not Active |  | 0.68 | 4.4 | inhibition [16]: 45 µM; Protection [23]: 40%
CNc1ccc2c(c1)C13CCCCC1C(C2)N(C)CC3 (centres undefined) | 1.3 | Not Active |  | 0.48 | 3.6 | Protection [24]: 0%; inhibition ([16]; concentration not given here): 43%
CN1CCC23CCCCC2C1Cc1ccccc13 (centres undefined) | 1 | Not Active |  | 1.7 | 1.3 | Protection [24]: 0%; inhibition ([16]; concentration not given here): 53%
c1ccc(C2(N3CCCCC3)CCCCC2)cc1 [PHENCYCLIDINE] |  |  |  |  |  | IC50 [25]: 0.18 µM
CN1CCC23CCCCC2C1Cc1ccc(N)cc13 (centres undefined) | 4.4 | Not Active | 76 | 6.4 |  | IC50 [25]: 7.8 µM; ED50 [26]: 25 mg/kg; inhibition [27]: 45%; Protection [28]: 100%
CN1CCC23CCCCC2C1Cc1ccc(Oc2nc(-c4ccccc4)nc4ccccc24)cc13 (centres undefined) |  |  |  |  |  | Protection [29]: 10%; inhibition [30]: 25%; inhibition [31]: inactive; inhibition [27]: 19%; inhibition [32]: 50%
CN1CC[C@]23CCCC[C@H]2[C@H]1Cc1ccc(O)cc13 [LEVORPHANOL] | 2.7 |  | 12 |  | 7.7 | IC50 [25]: 1.2 µM; IC50 [33]: 2.5 µM; ED50 [2]: 5 mg/kg; IC50 [34]: Not Active; Protection [35]: 90%
CN1CCC23CCCCC2C1Cc1ccc(Cl)cc13 (centres undefined) | 0.21 | Not Active |  | 0.37 | 1.1 | IC50 [25]: 5.5 µM; Protection [15]: 10%

Reference: ChEMBL document CHEMBL1126312, “Synthesis and evaluation of 3-substituted 17-methylmorphinan analogs as potential anticonvulsant agents” (J Med Chem, 1992)
